Experimental data taken from ChEMBL document CHEMBL1150415 (J Med Chem, 2008).
pIC50: −log10 of the molar value. Activity calls are given as the source filed them. No cut-off for these calls is given here.

Experiments:
MC9 [1] = experiment: Inhibition of PGF2alpha production in mouse MC9 cells; assay type: functional, cell-based
[2] = Plasma clearance in Sprague-Dawley rat at 2 mg/kg, iv; assay type: ADME, organism-based; design: dose 2 mg/kg, route intravenous
Blood [3] = experiment: Inhibition of LTB4 production in human whole blood at 0.039 uM; assay type: functional
Procedure, shortened: (§1)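 Human whole blood stimulated with calcium ionophore A23187 at 30 µM. Several arachidonic acid metabolites (LTB4, PGE2, PGF2α, TXB2) and PAF production were quantified.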

[4] = Plasma concentration in collagen-induced arthritis mouse model at 100 mg/kg, po twice daily after 3 hrs; assay type: ADME, organism-based; design: dose 100 mg/kg, route oral
Rattus norvegicus [5] = experiment: Inhibition of PGE2 production in carrageenan-stimulated orally dosed rat air pouch model after 6 hrs; assay type: functional; conditions: po
Procedure, shortened: (§2)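 Carrageenan was injected into a preformed air pouch 2 h after oral drug. Pouch contents were removed 6 h later and PGE2 was quantified.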

[6] = Inhibition of cytosolic phospholipase A2alpha at 0.020 uM
Procedure, shortened: (§3)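 Isolated enzyme activity on PAPC (1-palmitoyl-2-arachidonoyl-sn-glycero-3-phosphocholine) liposome substrate.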

Blood [7] = experiment: Inhibition of PGF2alpha production in human whole blood at 0.039 uM; assay type: functional; procedure, shortened: as §1
[8] = Ratio of AUC in Sprague-Dawley rat at 25 mg/kg, po to IC50 for TXB2 production in Sprague-Dawley rat whole blood; assay type: functional
Blood [9] = experiment: Inhibition of PGE2 production in human whole blood at 0.039 uM; assay type: functional; procedure, shortened: as §1
Rattus norvegicus [10] = experiment: Reduction in synovitis damage in Freund's adjuvant-induced arthritis Lewis rat model at 50 mg/kg, po for 11 days; assay type: functional, organism-based; design: dose 50 mg/kg
Procedure, shortened: (§4)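 Arthritis was induced in Lewis rats by intradermal complete Freund's adjuvant at the base of the tail. Oral treatment began on day 8, when mean clinical joint scores were 12, and continued for 11 days. Tarsal joints were taken at necropsy and lesions were scored histologically in blinded fashion.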

[11] = Plasma concentration in adjuvant-induced arthritis Lewis rat model at 25 mg/kg, po after 4 hrs; assay type: ADME, organism-based; design: dose 25 mg/kg, route oral
Mus musculus = experiment: Plasma concentration in collagen-induced arthritis mouse model at 100 mg/kg, po twice daily after 12 to 14 hrs; assay type: ADME, organism-based; design: dose 100 mg/kg, route oral; conditions: in vivo
MC9 [12] = experiment: Inhibition of LTB4 production in mouse MC9 cells; assay type: functional, cell-based
[13] = Plasma concentration in adjuvant-induced arthritis Lewis rat model at 50 mg/kg, po after 16 hrs; assay type: ADME, organism-based; design: dose 50 mg/kg, route oral
[14] = Plasma concentration in adjuvant-induced arthritis Lewis rat model at 5 mg/kg, po after 16 hrs; assay type: ADME, organism-based; design: dose 5 mg/kg, route oral
[15] = Plasma concentration in adjuvant-induced arthritis Lewis rat model at 25 mg/kg, po after 16 hrs; assay type: ADME, organism-based; design: dose 25 mg/kg, route oral
[16] = Inhibition of cytosolic phospholipase A2alpha by GLU micelle assay
Procedure, shortened: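 Micellar assay with 7-hydroxycoumarinyl-γ-linolenate (GLU) substrate, presenting inhibitor and substrate to the enzyme in high-lipid micelles. Each run gives the mean of duplicate assays, and values come from at least two runs.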

Blood [17] = experiment: Inhibition of PAF production in human whole blood at 0.039 uM; assay type: functional; procedure, shortened: as §1
Rattus norvegicus [18] = experiment: Reduction in synovitis damage in Freund's adjuvant-induced arthritis Lewis rat model at 5 mg/kg, po for 11 days; assay type: functional, organism-based; design: dose 5 mg/kg; procedure, shortened: as §4
[19] = target: T1, Cytosolic phospholipase A2 gamma (Homo sapiens) (UniProt Q9UP65); experiment: Inhibition of cytosolic phospholipase A2gamma at 0.5 uM; procedure, shortened: as §3
T1 sequence (whole entry): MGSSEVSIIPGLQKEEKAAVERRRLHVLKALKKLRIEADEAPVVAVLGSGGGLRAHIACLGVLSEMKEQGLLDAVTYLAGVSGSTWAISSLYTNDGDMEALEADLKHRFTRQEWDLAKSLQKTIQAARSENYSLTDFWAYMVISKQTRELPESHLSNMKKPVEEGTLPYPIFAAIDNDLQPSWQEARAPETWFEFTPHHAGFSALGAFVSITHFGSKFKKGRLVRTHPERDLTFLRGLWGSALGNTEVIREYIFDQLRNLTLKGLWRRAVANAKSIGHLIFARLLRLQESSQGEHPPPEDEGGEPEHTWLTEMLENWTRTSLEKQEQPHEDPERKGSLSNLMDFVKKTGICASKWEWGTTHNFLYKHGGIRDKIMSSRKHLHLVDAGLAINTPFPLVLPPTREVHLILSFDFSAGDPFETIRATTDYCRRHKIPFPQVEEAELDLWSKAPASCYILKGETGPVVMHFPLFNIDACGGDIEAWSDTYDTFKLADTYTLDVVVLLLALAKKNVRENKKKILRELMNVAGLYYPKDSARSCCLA

Rattus norvegicus [20] = experiment: Inhibition of PGE2 production in carrageenan-stimulated rat air pouch model at 5 mg/kg, po after 6 hrs; assay type: functional; procedure, shortened: as §2
Blood [21] = experiment: Inhibition of TXB2 production in human whole blood at 0.039 uM; assay type: functional; procedure, shortened: as §1
Rattus norvegicus [22] = experiment: Inhibition of carrageenan-induced paw edema in po dosed Sprague-Dawley rat administered 2 hrs before carrageenan challenge; assay type: functional
Ovis aries [23] = experiment: Effect on late asthmatic response in Ascaris Suum antigen-induced reversible airway bronchoconstriction sheep model assessed as reduction in lung resistance at 10 mg/kg, po bid administered 2 hrs before antigen challenge measured 5 to 8 hrs after challenge; assay type: functional; design: scale not given: the % may be the effect or the level left
[24] = Inhibition of cytosolic phospholipase A2alpha
[25] = tested on: Prostaglandin G/H synthase 1, cyclooxygenase-1; experiment: Inhibition of COX1 in microsomes at 100 uM
MC9 [26] = experiment: Inhibition of PGF2apha production in arachidonic acid-stimulated mouse MC9 cells; assay type: functional, cell-based
[27] = Oral bioavailability in rat; assay type: ADME, organism-based; conditions: in vivo
Rattus norvegicus [28] = experiment: Reduction in cartilage damage in Freund's adjuvant-induced arthritis Lewis rat model at 50 mg/kg, po for 11 days; assay type: functional, organism-based; design: dose 50 mg/kg; procedure, shortened: as §4
[29] = Plasma concentration in adjuvant-induced arthritis Lewis rat model at 5 mg/kg, po after 4 hrs; assay type: ADME, organism-based; design: dose 5 mg/kg, route oral
[30] = Plasma concentration in adjuvant-induced arthritis Lewis rat model at 50 mg/kg, po after 4 hrs; assay type: ADME, organism-based; design: dose 50 mg/kg, route oral
Ovis aries [31] = experiment: Inhibition of acute hyperresponsiveness in Ascaris Suum antigen-induced reversible airway bronchoconstriction sheep model assessed as reduction in lung resistance at 10 mg/kg, po bid administered and measured after 16 hrs
[32] = tested on: Prostaglandin G/H synthase 2, cyclooxygenase-2; experiment: Inhibition of COX2 in microsomes at 100 uM
Rattus norvegicus [33] = experiment: Reduction in synovitis damage in Freund's adjuvant-induced arthritis Lewis rat model at 25 mg/kg, po for 11 days; assay type: functional, organism-based; design: dose 25 mg/kg; procedure, shortened: as §4
Rattus norvegicus [34] = experiment: Reduction in cartilage damage in Freund's adjuvant-induced arthritis Lewis rat model at 5 mg/kg, po for 11 days; assay type: functional, organism-based; design: dose 5 mg/kg; procedure, shortened: as §4
[35] = Inhibition of secreted phospholipase A2 at 0.5 uM
Procedure, shortened: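 Type II secreted PLA2 activity measured with PAPE (1-palmitoyl-2-arachidonoyl-sn-glycero-3-phosphoethanolamine) liposomes as substrate.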

[36] = target: T2, Cytosolic phospholipase A2 beta (Homo sapiens) (UniProt P0C869); experiment: Inhibition of cytosolic phospholipase A2beta at 0.5 uM; procedure, shortened: as §3
T2 sequence (whole entry): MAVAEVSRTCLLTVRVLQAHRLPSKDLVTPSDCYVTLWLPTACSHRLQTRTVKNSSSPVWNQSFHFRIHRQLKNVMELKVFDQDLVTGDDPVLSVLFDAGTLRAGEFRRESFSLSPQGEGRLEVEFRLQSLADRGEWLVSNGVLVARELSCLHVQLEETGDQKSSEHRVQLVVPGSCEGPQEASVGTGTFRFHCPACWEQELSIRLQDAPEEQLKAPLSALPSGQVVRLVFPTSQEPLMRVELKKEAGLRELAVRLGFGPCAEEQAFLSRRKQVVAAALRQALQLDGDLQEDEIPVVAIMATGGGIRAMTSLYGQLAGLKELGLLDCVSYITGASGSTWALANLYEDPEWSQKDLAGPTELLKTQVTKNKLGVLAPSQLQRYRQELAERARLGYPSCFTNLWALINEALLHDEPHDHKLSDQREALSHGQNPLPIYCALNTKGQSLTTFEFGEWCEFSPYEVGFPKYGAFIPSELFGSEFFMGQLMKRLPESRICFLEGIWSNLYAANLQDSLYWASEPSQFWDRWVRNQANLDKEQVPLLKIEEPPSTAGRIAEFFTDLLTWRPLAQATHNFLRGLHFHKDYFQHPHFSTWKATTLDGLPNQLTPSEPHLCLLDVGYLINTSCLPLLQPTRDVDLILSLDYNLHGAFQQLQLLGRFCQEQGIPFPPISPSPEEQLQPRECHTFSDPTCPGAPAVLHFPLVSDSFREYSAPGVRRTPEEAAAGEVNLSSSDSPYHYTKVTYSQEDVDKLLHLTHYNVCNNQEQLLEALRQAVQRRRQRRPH

Rattus norvegicus [37] = experiment: Reduction in cartilage damage in Freund's adjuvant-induced arthritis Lewis rat model at 25 mg/kg, po for 11 days; assay type: functional, organism-based; design: dose 25 mg/kg; procedure, shortened: as §4
Rattus norvegicus [38] = experiment: Inhibition of carrageenan-induced paw edema in Sprague-Dawley rat administered 2 hrs before carrageenan challenge at 25 mg/kg, po; assay type: functional

pIC50 (MC9 [1]): 8.22
clearance [2]: 3 mL/min/kg
concentration at 3 h [4]: 923 ng/mL
inhibition [6]: > 90%
concentration at 4 h [11]: 698 ng/mL
Cp (Mus musculus): 118 ng/mL
pIC50 (MC9 [12]): 7.92
concentration at 16 h [13]: 110 ng/mL
concentration at 16 h [14]: 26 ng/mL
concentration at 16 h [15]: 73 ng/mL
pIC50 [16]: 8.00
Activity [19]: inactive
pIC50 [24]: > 8.00
Activity [25]: inactive
pIC50 (MC9 [26]): < 6.00
bioavailability [27]: 4%
concentration at 4 h [29]: 69 ng/mL
concentration at 4 h [30]: 1140 ng/mL
Activity [32]: inactive
Activity [35]: inactive
Activity [36]: inactive
Structure (SMILES): Cc1cccc(C)c1CS(=O)(=O)NCCc1c(CCCc2ccc(C(=O)O)cc2)c2cc(Cl)ccc2n1C(c1ccccc1)c1ccccc1
inhibition at 0.039 µM (Blood [3]): 78%
ED50 (Rattus norvegicus [5]): 3.5 mg/kg
inhibition at 0.039 µM (Blood [7]): 72%
Ratio [8]: 160 h
inhibition at 0.039 µM (Blood [9]): 79%
Activity (Rattus norvegicus [10]): Active
inhibition at 0.039 µM (Blood [17]): 57%
Activity (Rattus norvegicus [18]): Active
inhibition in vivo at 5 mg/kg (Rattus norvegicus [20]): > 50%
inhibition at 0.039 µM (Blood [21]): 72%
ED50 (Rattus norvegicus [22]): 8 mg/kg
Activity (Ovis aries [23]): 85%
Activity (Rattus norvegicus [28]): Active
Activity (Ovis aries [31]): Active
Activity (Rattus norvegicus [33]): Active
Activity (Rattus norvegicus [34]): Active
Activity (Rattus norvegicus [37]): Active
inhibition in vivo at 25 mg/kg (Rattus norvegicus [38]): 34%
